Test: transferrin endocytosis inhibition in mSR-BI cells, dose response, selectivity assay for SR-BI HDL uptake inhibitor project, imaging, Alexa594-transferrin, dry powder (AID 602134)
Conditions: series mostly up to 35 µM; transferrin uptake change vs neutral control, negative = inhibition: at the top concentration;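 active means falling transferrin uptake with a fitted half-maximal potency at or below twice the top valid tested dose; inconclusive means flat fit with a 30 to 70% drop, or poor fit; inactive means the rest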
Summary of the method: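 Material – mSR-BI cells · Buffer or medium – serum-free DMEM, 1% BSA · Reagent – Alexa-594 transferrin, 30 µg/mL · Schedule – transferrin uptake 30 min at 37 °C, stopped on ice · Detection – fluorescence imaging, Alexa-594 and DAPI · Read-out basis – normalized percent of cells with above-threshold perinuclear transferrin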

Transferrin uptake change vs neutral control, negative = inhibition, inactive:
CCC(=O)N1CCc2cc(-c3csc(NC(=O)c4cccc(OC)c4)n3)ccc21 28.3%, CCCCCCC1CCC/C1=N\NC(N)=S (configuration not stated) -4.54%, CCC(=O)N1CC(C)(C)c2cc(-c3csc(NC(=O)c4cc(OC)cc(OC)c4)n3)ccc21 3.48%, C[C@H](C(=O)NC1CCCC1)N(C(=O)Cn1nnc(-c2ccc3c(c2)OCO3)n1)C1CCCCC1 27.8%, COc1ccc(-c2cc(CC(=O)N(C3CCCCC3)C(C)C(=O)NC3CCCC3)no2)cc1OC (configuration not stated) 31.6%, CCNC(=O)N1CCc2cc(-c3csc(NC(=O)c4cc(OC)cc(OC)c4)n3)ccc21 -0.582%, CC(=O)N1CCc2cc(-c3nc(NC(=O)c4cccc(OC(F)(F)F)c4)sc3C)ccc21 16.8%, COc1cc(OC)cc(C(=O)Nc2nc(-c3ccc4c(c3)CCN4C(=O)CN(C)C)cs2)c1 -33.9%, COCC(=O)N1CCc2cc(-c3csc(NC(=O)c4cc(OC)cc(OC)c4)n3)ccc21 16.9%, CCC(=O)N1CCc2cc(-c3csc(NC(=O)c4ccc(F)c(OC)c4)n3)ccc21 44.9%, COc1c(NC(=O)C(=O)c2ccc(OCCN3CCOCC3)c3ccccc23)cc(C(C)(C)C)cc1NS(C)(=O)=O 9.84%, C[C@@H]1CN([C@H](C)CO)C(=O)c2cc(NC(=O)Cc3cn(C)c4ccccc34)ccc2O[C@H]1CN(C)S(=O)(=O)c1ccc(Cl)cc1 25.5%
